# Assay results gathered from unrelated publications.
# Protocols differ between the studies behind these lines. pIC50: −log10 of the molar value.
# EAPA: Endothiapepsin (EAPA, Cryphonectria parasitica, UniProt P11838)
# AURKA: Aurora kinase A (AURKA, Homo sapiens, UniProt O14965)
# FLT3: Receptor-type tyrosine-protein kinase FLT3 (FLT3, Homo sapiens, UniProt P36888)
# CSNK1D: Casein kinase I isoform delta (CSNK1D, Homo sapiens, UniProt P48730)
# Aldo-keto reductase family 1 member B1: Aldo-keto reductase family 1 member B1 (Bos taurus, UniProt P16116)
# MMP3: Stromelysin-1 (MMP3, Homo sapiens, UniProt P08254)
# FAAH: Fatty-acid amide hydrolase 1 (FAAH, Homo sapiens, UniProt O00519)
# DHFR: Dihydrofolate reductase (DHFR, Homo sapiens, UniProt P00374)
# ROCK1: Rho-associated protein kinase 1 (ROCK1, Homo sapiens, UniProt Q13464)
SMILES,target,effect on,action,method,setting,pIC50
CC(C)(C(=O)O)C1=C/C(=C\c2ccc(-c3ccccc3)cc2)c2ccc(F)cc21,"Prostaglandin G/H synthase 1 (PTGS1, Homo sapiens, UniProt P23219)",enzyme activity in cells,inhibitor,,,5.89
NNC(COCc1ccccc1)c1nnnn1CCc1ccc(O)cc1 (stereo not shown),EAPA,enzyme activity,inhibitor,fluorescence,,4.05
Nc1nc(Nc2ccc3c(c2)CC[C@@H](N2CCCC2)CC3)nn1-c1cc2c(nn1)-c1ccccc1CCC2,"Tyrosine-protein kinase receptor TYRO3 (TYRO3, Homo sapiens, UniProt Q06418)",enzyme activity,inhibitor,,,6.03
Cc1cnc(-c2ccc(-c3ccc(NC(=O)Nc4c(F)cc(F)cc4F)cc3F)c3c2C(=O)NC3)[nH]1,AURKA,enzyme activity,inhibitor,,,9.42
CC(C)Nc1ccnc(Nc2cccc(-c3nccs3)c2)n1,FLT3,enzyme activity,inhibitor,,,6.32
CN1CCN(c2ccc(Nc3ncc4cc(C#N)c(=O)n(C5CCCC5)c4n3)cc2)CC1,CSNK1D,enzyme activity,inhibitor,,,5.75
C/C(=N/N=c1/scc(-c2ccc(Cl)cc2)n1-c1ccccc1)c1ccc2c(c1)OCCO2,Aldo-keto reductase family 1 member B1,enzyme activity,inhibitor,absorbance,,4.84
COc1ccc2c(Oc3ccc4c(C(=O)Nc5ccccc5N)cccc4c3)ccnc2c1,AURKA,enzyme activity,inhibitor,,,< 6.30
O=C(Nc1ccccc1C=NNS(=O)(=O)c1ccc2ccccc2c1)c1ccc([N+](=O)[O-])cc1,"UDP-N-acetylmuramate--L-alanine ligase (murC, Escherichia coli K-12, UniProt P17952)",enzyme activity,inhibitor,absorbance,,4.57
CC(C)C[C@H](CC(=O)NO)C(=O)N[C@@H](Cc1ccccc1)C(=O)NCCN1CCOCC1,MMP3,enzyme activity,inhibitor,fluorescence,,6.65
CSCC[C@H](NC(=O)[C@H](Cc1c[nH]c2ccccc12)NC(=O)CNC(=O)[C@H](Cc1ccc(O)cc1)NC(=O)[C@H](C)NC(=O)[C@@H](CCC(=O)O)NC(=O)CN1CCN(CC(=O)O)CCN(CC(=O)O)CCN(CC(=O)O)CC1)C(=O)N[C@@H](CC(=O)O)C(=O)N[C@@H](Cc1cccc2ccccc12)C(N)=O,"Gastrin/cholecystokinin type B receptor (CCKBR, Homo sapiens, UniProt P32239)",ligand displacement,,radioligand,,8.45
O=C(Oc1nsnc1N1CCN(c2ccccc2)CC1)N1CCCCC1,FAAH,enzyme activity,inhibitor,,cell membranes,6.68
COC(=O)c1cccc(Nc2nccc(NC3CCCCC3)n2)c1,FLT3,enzyme activity,inhibitor,,,6.01
O=C(Oc1nsnc1N1CCc2ccccc2C1)N1CCCCC1,FAAH,enzyme activity,inhibitor,,cell membranes,7.77
COc1cccc(-n2c(-c3ccc([N+](=O)[O-])cc3)cs/c2=N/N=C\c2c[nH]c3ccccc23)c1,Aldo-keto reductase family 1 member B1,enzyme activity,inhibitor,absorbance,,5.38
NNC(c1nnnn1CC(c1ccccc1)c1ccccc1)C1CCCCC1 (stereo not shown),EAPA,enzyme activity,inhibitor,fluorescence,,4.01
C[C@@H]1Cc2ccccc2N1C(=O)NCCCCN(C)[C@@H]1Cc2cccc3[nH]c(=O)n(c23)C1,"5-hydroxytryptamine receptor 2C (HTR2C, Homo sapiens, UniProt P28335)",ligand displacement,,radioligand,,< 5.00
O=C(Nc1cccnc1)N1CCC(Cc2cccc(Oc3ccc(C(F)(F)F)cn3)c2)CC1,"Monoglyceride lipase (MGLL, Homo sapiens, UniProt Q99685)",enzyme activity,inhibitor,absorbance,,< 5.00
Cc1ccc2nc(-c3ccc(Cl)cc3)n(Cc3ccccc3)c2c1,DHFR,enzyme activity,inhibitor,,,5.63
c1cc(Nc2nccc(NC3CCCCC3)n2)cc(-c2cnccn2)c1,FLT3,enzyme activity,inhibitor,,,7.70
O=[N+]([O-])c1ccc(-c2cs/c(=N/N=C\c3c[nH]c4ccccc34)n2Cc2ccccc2)cc1,Aldo-keto reductase family 1 member B1,enzyme activity,inhibitor,absorbance,,5.82
C[C@H]1OC(=O)/C=C/C(=O)[C@@H](OC(=O)CCC(=O)O)CCCCCCCC[C@H]1O,MMP3,enzyme activity,inhibitor,,,5.00
O=C(Nc1ccc(Br)cc1)N1CCC(n2c(=O)[nH]c3c(Br)cccc32)CC1,"Formamidopyrimidine-DNA glycosylase (Escherichia coli, UniProt P05523)",enzyme activity,inhibitor,,,< 4.00
Cc1nccc2c1c(=O)n(C)c1cc(OC[C@@H](N)CC(C)C)c(C#N)cc21,"BMP-2-inducible protein kinase (BMP2K, Homo sapiens, UniProt Q9NSY1)",enzyme activity,inhibitor,,,7.35
CC(C)(C)n1nc(-c2cnc3cc(OC4CC4)ccc3c2)c(C(N)=O)c1N,ROCK1,cell-free assay,,,,< 5.00
CCN(CC)CCCC[C@H](NC(=O)[C@H](CC(C)C)NC(=O)[C@H](C)NC(=O)[C@H](Cc1ccccc1)NC(=O)c1ccc(C(C)(C)C)cc1)C(=O)N[C@@H](CO)C(=O)OC,"Chromodomain Y-like protein 2 (CDYL2, Homo sapiens, UniProt Q8N8U2)",ligand displacement,,TR-FRET,,7.07
CN(C)CC#Cc1ccc2[nH]c3c(c2c1)-c1nc(N)ncc1CCC3,"Serine/threonine-protein kinase ULK3 (ULK3, Homo sapiens, UniProt Q6PHR2)",enzyme activity,inhibitor,radiometric,,< 5.00
O=C(Oc1nsnc1N1CCCCC1)N1CCCC1,FAAH,enzyme activity,inhibitor,,cell membranes,6.09
CC1=C(/C=C/C(C)=C/C=C/C(C)=C/CO)C(C)(C)CCC1,"Prothrombin (F2, Bos taurus, UniProt P00735)",enzyme activity,inhibitor,fluorescence,,3.28
Clc1ccc(Cn2c(-c3ccc(Cl)cc3)nc3ccccc32)cc1,DHFR,enzyme activity,inhibitor,,,4.97
C/C(=N/N=c1/scc(-c2ccc(Br)cc2)n1-c1c(C)cccc1C)c1ccc2c(c1)OCCO2,Aldo-keto reductase family 1 member B1,enzyme activity,inhibitor,absorbance,,5.50
CC[C@@H](C)Nc1ccnc(Nc2cccc(-c3cccnc3)c2)n1,FLT3,enzyme activity,inhibitor,,,> 8.22
O=C1NCCc2sc(-c3ccncc3)cc21,CSNK1D,enzyme activity,inhibitor,,,5.85
CC(=N/N=c1\scc(-c2ccc(Br)cc2)n1-c1ccccc1)C12CC3CC(CC(C3)C1)C2,Aldo-keto reductase family 1 member B1,enzyme activity,inhibitor,absorbance,,5.36
CC(C)Nc1ccnc(Nc2ccccc2-c2ccccc2)n1,FLT3,enzyme activity,inhibitor,,,< 4.62
CCCOc1ccc(Nc2cc(C)nc3ccc(Cl)cc23)cc1,"Cell division protein FtsZ (Mycobacterium tuberculosis, UniProt P9WN95)",tubulin polymerisation,inhibitor,,,4.64
CC(C)(C)n1nc(-c2ccc3nc(OC4CC4)ccc3c2)c(C(N)=O)c1N,ROCK1,cell-free assay,,,,< 5.00
COc1ccc(S(=O)(=O)N2Cc3cc(O)c(O)cc3CC2C(=O)NO)cc1 (stereo not shown),MMP3,enzyme activity,inhibitor,,,5.00
Cc1ccc(C(=O)Nc2ccc(Oc3cc4cnn(C)c4cc3-c3cn[nH]c3)c(F)c2)c(=O)n1-c1ccc(F)cc1,"Tyrosine-protein kinase receptor Tie-1 (TIE1, Homo sapiens, UniProt P35590)",enzyme activity in cells,inhibitor,,,< 6.00
O=C(O)c1ccc2nc(-c3ccc(OCc4ccccc4COc4ccc(-c5nc6ccc(C(=O)O)cc6[nH]5)cc4)cc3)[nH]c2c1,DHFR,enzyme activity,inhibitor,,,< 3.60
c1cc(Nc2nccc(NC3CCCCC3)n2)cc(-n2ccnc2)c1,FLT3,enzyme activity,inhibitor,,,7.80
CC(=N/N=c1\scc(-c2ccc(Cl)cc2)n1-c1c(C)cccc1C)C12CC3CC(CC(C3)C1)C2,Aldo-keto reductase family 1 member B1,enzyme activity,inhibitor,absorbance,,5.45
CCNc1ccnc(Nc2cccc(-c3cccnc3)c2)n1,FLT3,enzyme activity,inhibitor,,,7.32
O=C(O)c1ccnc2c(O)cccc12,"Gamma-butyrobetaine dioxygenase (BBOX1, Homo sapiens, UniProt O75936)",enzyme activity,inhibitor,,,3.95
Cc1ccc2nc(-c3ccc([N+](=O)[O-])cc3)n(Cc3ccccc3)c2c1,DHFR,enzyme activity,inhibitor,,,5.17
CNc1ccnc(Nc2cccc(-c3cccnc3)c2)n1,FLT3,enzyme activity,inhibitor,,,6.69
